Measured values published in ChEMBL document CHEMBL1287780, “Discovery of 1H-benzo[d][1,2,3]triazol-1-yl 3,4,5-trimethoxybenzoate as a potential antiproliferative agent by inhibiting histone deacetylase” (Bioorg Med Chem, 2010).

Columns and labels:
KB = experiment: Antiproliferative activity against human KB cells after 72 hrs by methylene blue staining; type: functional, cell-based
Summary of the method: (§1)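 Log-phase cells kept in RPMI-1640 with 5% fetal bovine serum, seeded at 5000 cells/mL/well, then exposed to a range of drug concentrations for 72 h. Growth read by methylene blue dye assay. IC50, the concentration giving 50% growth inhibition relative to untreated control, derived graphically. Doxorubicin served as positive control.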

NCI-H460 = experiment: Antiproliferative activity against human H460 cells after 72 hrs by methylene blue staining; type: functional, cell-based; conditions: NCI-H460, 72 h; summary of the method: as §1
MKN-45 = experiment: Antiproliferative activity against human MKN45 cells after 72 hrs by methylene blue staining; type: functional, cell-based; conditions: MKN-45, 72 h; summary of the method: as §1
Histone deacetylase = experiment: Inhibition of human HDAC after 30 mins; type: protein assay

For `O=C(On1nnc2ccccc21)c1ccccc1`, the IC50 (KB) was 104 nM, the IC50 (NCI-H460) was 195 nM and the IC50 (MKN-45) was 97 nM.
`O=C(On1nnc2ccccc21)c1ccc(O)cc1` gave an IC50 (KB) of 88 nM, an IC50 (NCI-H460) of 98 nM and an IC50 (MKN-45) of 49 nM.
`O=C(On1nnc2ccccc21)c1cc(O)cc(O)c1` gave an IC50 (KB) of 67 nM, an IC50 (NCI-H460) of 52 nM and an IC50 (MKN-45) of 28 nM.
With `COc1ccc(C(=O)On2nnc3ccccc32)cc1` the IC50 (KB) was 43 nM, the IC50 (NCI-H460) was 52 nM and the IC50 (MKN-45) was 39 nM. It also gave an IC50 (Histone deacetylase) of 73100 nM.
`COc1ccc2nnn(OC(=O)c3ccccc3)c2c1` showed an IC50 (KB) of 209 nM, an IC50 (NCI-H460) of 295 nM and an IC50 (MKN-45) of 206 nM.
`O=C(c1ccccc1)n1nnc2ccccc21` gave an IC50 (KB) of 666 nM, an IC50 (NCI-H460) of 750 nM and an IC50 (MKN-45) of 668 nM.
In the case of `O=C(c1ccc(O)cc1)n1nnc2ccccc21`, the IC50 (KB) is reported as 577 nM, the IC50 (NCI-H460) is reported as 662 nM and the IC50 (MKN-45) is reported as 385 nM.
With `O=C(c1cc(O)cc(O)c1)n1nnc2ccccc21` the IC50 (KB) was 575 nM, the IC50 (NCI-H460) was 559 nM and the IC50 (MKN-45) was 521 nM.
`O=C(c1cc(O)c(O)c(O)c1)n1nnc2ccccc21` showed an IC50 (KB) of 392 nM, an IC50 (NCI-H460) of 332 nM and an IC50 (MKN-45) of 334 nM.
In the case of `COc1ccc(C(=O)n2nnc3ccccc32)cc1`, the IC50 (KB) is reported as 501 nM, the IC50 (NCI-H460) is reported as 662 nM and the IC50 (MKN-45) is reported as 500 nM.
`O=C(On1nnc2ccccc21)c1cc(O)c(O)c(O)c1` showed an IC50 (KB) of 18 nM, an IC50 (NCI-H460) of 41 nM and an IC50 (MKN-45) of 17 nM. The IC50 (Histone deacetylase) was > 100000 nM.
`COc1cc(OC)cc(C(=O)On2nnc3ccccc32)c1` gave an IC50 (KB) of 37 nM, an IC50 (NCI-H460) of 42 nM and an IC50 (MKN-45) of 30 nM. It also gave an IC50 (Histone deacetylase) of 61100 nM.
`COc1cc(C(=O)On2nnc3ccccc32)cc(OC)c1OC` was tested, and the IC50 (KB) was 1.2 nM, the IC50 (NCI-H460) was 2.4 nM and the IC50 (MKN-45) was 1.5 nM. It also gave an IC50 (Histone deacetylase) of 9400 nM.
`COc1ccc2nnn(OC(=O)c3ccc(O)cc3)c2c1` gave an IC50 (KB) of 149 nM, an IC50 (NCI-H460) of 216 nM and an IC50 (MKN-45) of 184 nM.
For `COc1ccc2nnn(OC(=O)c3cc(O)cc(O)c3)c2c1`, the IC50 (KB) was 153 nM, the IC50 (NCI-H460) was 195 nM and the IC50 (MKN-45) was 93 nM.
`COc1ccc2nnn(OC(=O)c3cc(O)c(O)c(O)c3)c2c1` showed an IC50 (KB) of 81 nM, an IC50 (NCI-H460) of 117 nM and an IC50 (MKN-45) of 36 nM.
For `COc1ccc(C(=O)On2nnc3ccc(OC)cc32)cc1`, the IC50 (KB) was 97 nM, the IC50 (NCI-H460) was 95 nM and the IC50 (MKN-45) was 93 nM.
Work on `COc1cc(OC)cc(C(=O)On2nnc3ccc(OC)cc32)c1` yielded an IC50 (KB) of 35 nM, an IC50 (NCI-H460) of 80 nM and an IC50 (MKN-45) of 36 nM. The IC50 (Histone deacetylase) was 87500 nM.
Compound `COc1ccc2nnn(OC(=O)c3cc(OC)c(OC)c(OC)c3)c2c1` has an IC50 (KB) of 11 nM, an IC50 (NCI-H460) of 23 nM and an IC50 (MKN-45) of 8 nM. The IC50 (Histone deacetylase) was 58100 nM.
In the case of `COc1cc(OC)cc(C(=O)n2nnc3ccccc32)c1`, the IC50 (KB) is reported as 434 nM, the IC50 (NCI-H460) is reported as 491 nM and the IC50 (MKN-45) is reported as 419 nM.
Work on `COc1cc(C(=O)n2nnc3ccccc32)cc(OC)c1OC` yielded an IC50 (KB) of 291 nM, an IC50 (NCI-H460) of 480 nM and an IC50 (MKN-45) of 275 nM.
`COc1cccc2c1C(=O)c1c(O)c3c(c(O)c1C2=O)C[C@@](O)(C(=O)CO)C[C@@H]3O[C@H]1C[C@H](N)[C@H](O)[C@H](C)O1` [DOXORUBICIN] was tested, and the IC50 (KB) was 0.23 nM and the IC50 (NCI-H460) was 0.38 nM.
